Test results from ChEMBL document CHEMBL1155284, “Synthesis and antibacterial activity of some new thiadiaza/triazaphospholes, thiadiaza/triaza/tetrazaphosphinines and thiadiaza/tetrazaphosphepines containing 1,2,4-triazinone moiety” (Eur J Med Chem, 2009).
In brackets after ≈: the same amount, converted by molar mass.

Columns and labels:
Staphylococcus aureus [1] = test: Antimicrobial activity against Staphylococcus aureus MTCCB 737 after 24 hrs by tube dilution technique; type: functional; conditions: MTCCB 737, 24 h
Procedure, shortened: (§1)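 Tube dilution in nutrient broth at 3.12, 6.25, 12.5, 25 and 50 µg/mL. Each tube received 100 µL of standardized bacterial suspension (10^7 cell/mL). Tubes were incubated at 37 °C for 24 h. MIC was the lowest concentration that maintained or reduced inoculum viability.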

Pseudomonas aeruginosa [2] = test: Antimicrobial activity against Pseudomonas aeruginosa ATCC 27853 at 100 ug/mL after 16 to 20 hrs by disk diffusion method; type: functional; conditions: read-out: DIZ
Procedure, shortened: (§2)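 Nutrient agar disc diffusion with compounds at 100 µg/mL and DMSO as blank. Plates were incubated 16–20 h at 37 °C, then inhibition zone diameter was measured. Zones of 12 mm or less were scored resistant, 13–17 mm moderate, and 18 mm or more maximum inhibition.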

Staphylococcus aureus [3] = test: Antimicrobial activity against Staphylococcus aureus MTCCB 737 at 100 ug/mL after 16 to 20 hrs by disk diffusion method; type: functional; conditions: read-out: DIZ; procedure, shortened: as §2
[4] = system: Staphylococcus epidermidis; test: Antimicrobial activity against Staphylococcus epidermidis MTCCB 1824 after 24 hrs by tube dilution technique; type: functional; conditions: MTCCB 1824, 24 h; procedure, shortened: as §1
Escherichia coli [5] = test: Antimicrobial activity against Escherichia coli MTCCB 1652 after 24 hrs by tube dilution technique; type: functional; conditions: MTCCB 1652, 24 h; procedure, shortened: as §1
Escherichia coli [6] = test: Antimicrobial activity against Escherichia coli MTCCB 1652 at 100 ug/mL after 16 to 20 hrs by disk diffusion method; type: functional; conditions: read-out: DIZ; procedure, shortened: as §2
[7] = system: Staphylococcus epidermidis; test: Antimicrobial activity against Staphylococcus epidermidis MTCCB 1824 at 100 ug/mL after 16 to 20 hrs by disk diffusion method; type: functional; conditions: read-out: DIZ; procedure, shortened: as §2
Pseudomonas aeruginosa [8] = test: Antimicrobial activity against Pseudomonas aeruginosa ATCC 27853 after 24 hrs by tube dilution technique; type: functional; conditions: ATCC 27853, 24 h; procedure, shortened: as §1
[9] = (§3) Toxicity against Artemia salina larvae after 24 hrs; type: organism-based; conditions: in vivo
Procedure, shortened: (§4)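 Brine shrimp lethality test. Artemia salina eggs were hatched 48 h at 37 °C in filtered sea salt solution (38 g/L) with constant oxygen to give nauplii. Stock was 10 mg compound in 2 mL DMSO, diluted to 80, 40, 20, 10 and 5 µg/mL in triplicate vials, about 10 nauplii each, with a DMSO control. LC50 is the mean of three values.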

Artemia salina = test: as §3; type: organism-based; conditions: in vivo, 24 h; procedure, shortened: as §4
Pseudomonas aeruginosa [10] = test: Antimicrobial activity against Pseudomonas aeruginosa ATCC 27853
Staphylococcus aureus [11] = test: Antimicrobial activity against Staphylococcus aureus MTCCB 737 at 30 ug/mL after 16 to 20 hrs by disk diffusion method; type: functional; conditions: read-out: DIZ
Procedure, shortened: (§5)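 Nutrient agar disc diffusion with the reference drug tetracycline at 30 µg/mL and DMSO as blank. Plates were incubated 16–20 h at 37 °C, then inhibition zone diameter was measured. Zones of 12 mm or less were scored resistant, 13–17 mm moderate, and 18 mm or more maximum inhibition.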

Pseudomonas aeruginosa [12] = test: Antimicrobial activity against Pseudomonas aeruginosa ATCC 27853 at 30 ug/mL after 16 to 20 hrs by disk diffusion method; type: functional; conditions: read-out: DIZ; procedure, shortened: as §5
[13] = system: Staphylococcus epidermidis; test: Antimicrobial activity against Staphylococcus epidermidis MTCCB 1824 at 30 ug/mL after 16 to 20 hrs by disk diffusion method; type: functional; conditions: read-out: DIZ; procedure, shortened: as §5
Escherichia coli [14] = test: Antimicrobial activity against Escherichia coli MTCCB 1652 at 30 ug/mL after 16 to 20 hrs by disk diffusion method; type: functional; conditions: read-out: DIZ; procedure, shortened: as §5

| Compound | MIC (Staphylococcus aureus [1]) | zone of inhibition at 100 µg/mL (Pseudomonas aeruginosa [2]) | zone of inhibition at 100 µg/mL (Staphylococcus aureus [3]) | MIC [4] | MIC (Escherichia coli [5]) | zone of inhibition at 100 µg/mL (Escherichia coli [6]) | zone of inhibition at 100 µg/mL [7] | MIC (Pseudomonas aeruginosa [8]) | LC50 at 24 h [9] | LC50 (Artemia salina) | diameter of the inhibition zone (DIZ) (Pseudomonas aeruginosa [10]) | zone of inhibition at 30 µg/mL (Staphylococcus aureus [11]) | zone of inhibition at 30 µg/mL (Pseudomonas aeruginosa [12]) | zone of inhibition at 30 µg/mL [13] | zone of inhibition at 30 µg/mL (Escherichia coli [14]) |
| --- | --- | --- | --- | --- | --- | --- | --- | --- | --- | --- | --- | --- | --- | --- | --- |
| Cc1nnc(N)n(N)c1=O | 25 µg/mL (≈ 177 µM) | 13 mm | 16 mm | 25 µg/mL (≈ 177 µM) | 50 µg/mL (≈ 354 µM) | 14 mm | 15 mm | 50 µg/mL (≈ 354 µM) |  |  |  |  |  |  |  |
| Cc1nnc(S)n(N)c1=O | 50 µg/mL (≈ 316 µM) | 15 mm | 13 mm | 50 µg/mL (≈ 316 µM) | 50 µg/mL (≈ 316 µM) | 14 mm | 14 mm | 25 µg/mL (≈ 158 µM) |  |  |  |  |  |  |  |
| CCOP1(=O)Sc2nnc(C)c(=O)n2NC1c1ccc(Cl)cc1 (stereo not drawn) | 6.25 µg/mL (≈ 16.8 µM) | 20 mm | 27 mm | 6.25 µg/mL (≈ 16.8 µM) | 50 µg/mL (≈ 134 µM) | 15 mm | 23 mm | 25 µg/mL (≈ 67.1 µM) | 13.8 µg/mL (≈ 37.1 µM) |  |  |  |  |  |  |
| Cc1nnc2n(c1=O)NP(=O)(c1ccccc1)S2 (stereo not drawn) | 25 µg/mL (≈ 89.2 µM) | 23 mm | 20 mm | 25 µg/mL (≈ 89.2 µM) | 12.5 µg/mL (≈ 44.6 µM) | 21 mm | 17 mm | 12.5 µg/mL (≈ 44.6 µM) | 7.85 µg/mL (≈ 28 µM) |  |  |  |  |  |  |
| BLEOMYCIN |  |  |  |  |  |  |  |  |  | 0.41 µg/mL |  |  |  |  |  |
| CC1=Nn2c(nnc(C)c2=O)SP1(c1ccccc1)(c1ccccc1)c1ccccc1 | 25 µg/mL (≈ 56.2 µM) | 22 mm | 20 mm | 25 µg/mL (≈ 56.2 µM) | 12.5 µg/mL (≈ 28.1 µM) | 19 mm | 19 mm | 12.5 µg/mL (≈ 28.1 µM) |  |  |  |  |  |  |  |
| CN(C)[C@@H]1C(O)=C(C(N)=O)C(=O)[C@@]2(O)C(O)=C3C(=O)c4c(O)cccc4[C@@](C)(O)[C@H]3C[C@@H]12 [TETRACYCLINE] | 6.25 µg/mL (≈ 14.1 µM) |  |  | 6.25 µg/mL (≈ 14.1 µM) | 6.25 µg/mL (≈ 14.1 µM) |  |  | 6.25 µg/mL (≈ 14.1 µM) |  |  | 29 mm | 30 mm | 29 mm | 25 mm | 28 mm |
| Cc1nnc2n(c1=O)N=C(c1ccccc1)CP(c1ccccc1)(c1ccccc1)(c1ccccc1)S2 | 25 µg/mL (≈ 48 µM) | 19 mm | 21 mm | 12.5 µg/mL (≈ 24 µM) | 50 µg/mL (≈ 96 µM) | 16 mm | 19 mm | 50 µg/mL (≈ 96 µM) |  |  |  |  |  |  |  |
| Cc1nnc(NN)n(N)c1=O | 50 µg/mL (≈ 320 µM) | 15 mm | 17 mm | 50 µg/mL (≈ 320 µM) | 25 µg/mL (≈ 160 µM) | 15 mm | 15 mm | 50 µg/mL (≈ 320 µM) |  |  |  |  |  |  |  |
